Sampled rows, rich in hits. Any-hit rate of the full collection: about 5.9%.
IDH1 R132H inh: inhibitors of human IDH1 R132H | inhibition, % at 10 µM | O75874 | IDH1 R132H reductase, diaphorase/resazurin fluorescence, 60 min | 70,000 tested, 0.18% active | AID 624101; in the data active = inhibition above about 34%; inconclusive = no clear call, values can overlap the other calls; inactive = below about 11%;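 note: 0% = DMSO and 100% = no enzyme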
T cruzi growth-1: inhibitors of T. cruzi proliferation | T. cruzi beta-gal in NIH3T3, GalScreen luminescence, 90 h | inhibition, % at 8.34 µM | 77,000 tested, 5.9% active | AID 624255;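 active = mean inhibition above about 93%, with at least 55% of replicates each passing it, limit read from the data, passing the limit was not always enough; inconclusive = only one of those two conditions holds; inactive = neither condition holds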
KDM4C inh: KDM4C (human) demethylase inhibition; Q9H3R0; inhibition, % at 12.5 µM; 96,000 tested, 0.15% active; GST-KDM4C 2-372, H3K9me3 peptide, LANCE TR-FRET;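 active = mean replicate inhibition above about 25%, with at least 55% of replicates also reaching it, limit read from the data, passing the limit was not always enough; inconclusive = only one of those two conditions met; inactive = neither condition met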
Target sequence (Q9H3R0 2-372 limits assumed): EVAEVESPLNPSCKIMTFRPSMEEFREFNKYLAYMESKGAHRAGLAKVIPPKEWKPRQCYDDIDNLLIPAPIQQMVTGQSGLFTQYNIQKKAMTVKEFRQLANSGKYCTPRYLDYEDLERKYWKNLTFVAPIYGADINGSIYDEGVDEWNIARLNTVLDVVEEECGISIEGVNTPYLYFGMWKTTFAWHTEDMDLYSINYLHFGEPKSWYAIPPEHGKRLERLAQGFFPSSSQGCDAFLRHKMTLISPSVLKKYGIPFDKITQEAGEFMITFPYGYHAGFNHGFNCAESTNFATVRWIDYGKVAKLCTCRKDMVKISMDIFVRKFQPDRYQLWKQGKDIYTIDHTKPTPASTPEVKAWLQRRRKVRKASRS
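System – N-terminal GST-fused human GASC-1 (KDM4C) fragment, residues 2-372 · Input – enzyme final amount 10 nM · Technique – LANCE TR-FRET, Eu antibody, ULight-streptavidin, EDTA, ex 340 nm, em 618/671 nm · Medium – HEPES buffer, pH 7.5, plus ascorbate · Incubation – enzyme reaction 30 min, then detection 60 min, both room temperature · Reagent – H3K9me3 peptide with Fe(II)/2OG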
Pf Dd2 growth: blocks growth of Plasmodium falciparum Dd2 parasites; P. falciparum Dd2 growth, SYBR Green, 72 h; hits give low values; activity change, % at 10 µM; 94,000 tested, 2.3% active; in the data active = activity change below about -80%; inconclusive = no clear call, values can overlap the other calls
T cruzi growth-2: Trypanosoma cruzi proliferation inhibition; shares compounds with T cruzi growth-1; T. cruzi beta-gal in NIH3T3, GalScreen luminescence, 90 h; inhibition, % at 8.35 µM; 5,600 tested, 72% active;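 active = mean replicate inhibition above about 95% and at least 55% of replicates individually reaching it, limit read from the data; inconclusive = only one of the two criteria is met; inactive = neither criterion is met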
T cruzi growth-3: blocks T. cruzi growth in NIH3T3 host cells; inhibition, % at 2.09 µM; T. cruzi beta-gal in NIH3T3, GalScreen luminescence, 90 h; 5,600 tested, 21% active; shares compounds with T cruzi growth-1;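 active = mean inhibition above about 95%, with at least 55% of replicates also reaching it, limit read from the data; inconclusive = meets just one of the two conditions; inactive = meets neither condition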;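 note: plate controls were neutral control median for no effect and positive control median for full effect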
NIH3T3 tox: kills mouse NIH/3T3 fibroblasts | cytotoxicity (signal decrease), % at 8.35 µM | NIH/3T3 viability, CellTiter-Glo ATP luminescence, 90 h | shares compounds with T cruzi growth-1 | AID 651742 | 5,600 tested, 14% active;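 active = mean signal decrease across replicates above about 35% based on untreated-well scatter, with enough replicates individually passing, limit read from the data; inconclusive = no rule stated though some were filed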;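 note: 0% = median of neutral control wells and 100% = median of positive control wells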
NIH3T3 tox 2: kills mouse NIH/3T3 fibroblasts | shares compounds with T cruzi growth-1 | NIH/3T3 viability, CellTiter-Glo ATP luminescence, 90 h | inhibition, % at 24.9 µM | 5,600 tested, 56% active | AID 651744;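 active = mean loss of cell viability signal at or above a set limit, and enough replicates individually reaching it; inconclusive = meets only the mean limit or only the replicate share; inactive = meets neither condition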;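 note: 0% = median of neutral control wells and 100% = median of positive control wells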
Starred values were filed as active, the others as inactive; ? = inconclusive; . = not tested or not shown.

SMILES | IDH1 R132H inh | T cruzi growth-1 | KDM4C inh | Pf Dd2 growth | T cruzi growth-2 | T cruzi growth-3 | NIH3T3 tox | NIH3T3 tox 2
COc1ccc(S(=O)(=O)N(C)C[C@@H]2Oc3cc(C#CC4CC4)ccc3S(=O)(=O)N([C@@H](C)CO)C[C@@H]2C)cc1 | . | 110* | 0 | -53 | 104* | 101* | -19 | 27*
COc1cccc(-c2ccc([C@H]3[C@@H](CO)N(C(=O)c4ccccn4)[C@H]3C#N)cc2)c1 | . | ? | -6 | -51 | 98* | 117* | -3 | 99*
C[C@@H]1CN([C@@H](C)CO)C(=O)c2cc(C#Cc3cccc(F)c3)cnc2O[C@H]1CN(C)C(=O)c1ccccc1F | 1 | 110* | -1 | -77 | 109* | 47 | 21 | 25
COc1ccc(-c2ccc([C@H]3[C@@H](CO)N4CCCCN(C(=O)c5ccc6c(c5)OCO6)C[C@@H]34)cc2)cc1 | . | 118* | 0 | -44 | 107* | 93 | 46* | 43*
C[C@@H]1CN([C@@H](C)CO)C(=O)c2cc(NC(=O)Nc3ccc(C(F)(F)F)cc3)ccc2O[C@@H](C)CCCCO[C@H]1CN(C)S(=O)(=O)c1cccs1 | . | 100* | 0 | -40 | 105* | 112* | 25 | 16
C[C@@H]1CN([C@H](C)CO)C(=O)Cc2cc(NC(=O)Cc3cn(C)c4ccccc34)ccc2O[C@@H]1CN(C)Cc1ccc(Oc2ccccc2)cc1 | 0 | 59 | -1 | -28 | . | . | . | .
CCNC(=O)[C@H]1[C@H](CO)[C@H]2Cn3c(ccc(C4=CCCCC4)c3=O)[C@H]2N1C(=O)CC1CC1 | . | 11 | 5 | -5 | . | . | . | .
CCCNC(=O)N1[C@H](C#N)[C@@H](c2ccc(C#Cc3cccc(F)c3)cc2)[C@@H]1CO | . | 100* | -2 | -54 | 102* | 92 | 9 | -2
COc1ccc(S(=O)(=O)N(C)CC(=O)Nc2ccccc2)cc1Cl | 0 | . | . | . | . | . | . | .
Cc1noc(C)c1S(=O)(=O)Nc1ccc2c(c1)C(=O)N([C@H](C)CO)C[C@H](C)[C@@H](CN(C)Cc1ccc(C(F)(F)F)cc1)OCCCC[C@@H](C)O2 | . | 96* | 0 | 11 | 106* | 24 | 13 | 4
C[C@@H]1CCCCO[C@H](CN(C)C(=O)Nc2ccc(C(F)(F)F)cc2)[C@H](C)CN([C@@H](C)CO)C(=O)c2cc(NC(=O)Nc3cccc4ccccc34)ccc2O1 | . | 86 | -1 | -73 | . | . | . | .
OC[C@@H]1[C@H](c2ccc(-c3ccccc3F)cc2)[C@@H]2CN(Cc3cncnc3)CCCCN12 | . | 110* | 0 | 13 | 88 | 82 | -20 | 50*
O=C(N/N=C/c1ccccc1[N+](=O)[O-])c1ccccc1O | 0 | . | . | . | . | . | . | .
CC(=O)Nc1cccc(NC(=O)c2cc(-c3ccccn3)nc3ccc(Br)cc23)c1 | 0 | . | . | . | . | . | . | .
COc1ccc(N(CC(=O)Nc2ccc(I)cc2C)S(C)(=O)=O)cc1Cl | 0 | . | . | . | . | . | . | .
C[C@H]1CN([C@@H](C)CO)C(=O)c2cccc(NC(=O)c3ccc(-c4nccs4)cc3)c2O[C@H]1CN(C)Cc1ccc(C(=O)Nc2ccccc2N)cc1 | . | 98* | -1 | -91* | 102* | 101* | 22 | 56*
C[C@@H]1CCCCO[C@@H](CN(C)Cc2ccc(C(=O)Nc3ccccc3N)cc2)[C@@H](C)CN([C@H](C)CO)C(=O)c2cc(NS(=O)(=O)c3ccc(F)cc3)ccc2O1 | 0 | . | 0 | -77 | . | . | . | .
COc1ccc([N+](=O)[O-])cc1N(CC(=O)Nc1ccccc1Br)S(C)(=O)=O | 2 | . | . | . | . | . | . | .
COc1ccc(NC(=O)Nc2ccc3c(c2)C(=O)N([C@H](C)CO)C[C@@H](C)[C@H](CN(C)S(=O)(=O)c2ccc(C)cc2)OCCCC[C@H](C)O3)cc1 | 1 | 72 | 0 | -67 | . | . | . | .

Screening results from PubChem BioAssay.
